Each structure is given as a SMILES string.

Series [1] has as its target T1, Peroxisome proliferator-activated receptor alpha (Homo sapiens, UniProt Q07869).
T1 sequence (Q07869 whole entry): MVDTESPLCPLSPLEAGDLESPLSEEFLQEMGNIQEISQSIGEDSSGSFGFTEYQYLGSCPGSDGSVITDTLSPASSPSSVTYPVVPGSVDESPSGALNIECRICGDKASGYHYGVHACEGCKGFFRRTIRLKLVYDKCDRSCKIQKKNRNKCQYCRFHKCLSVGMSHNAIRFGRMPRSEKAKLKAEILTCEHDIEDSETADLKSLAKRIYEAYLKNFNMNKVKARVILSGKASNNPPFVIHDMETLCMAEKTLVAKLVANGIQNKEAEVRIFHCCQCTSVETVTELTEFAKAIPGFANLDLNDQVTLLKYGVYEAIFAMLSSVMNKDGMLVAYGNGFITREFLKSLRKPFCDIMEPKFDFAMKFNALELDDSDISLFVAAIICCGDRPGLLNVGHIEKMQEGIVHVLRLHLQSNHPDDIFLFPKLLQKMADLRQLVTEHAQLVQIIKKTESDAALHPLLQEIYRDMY
The series is described as follows: Effect on human PPARalpha transactivation in 293T cells. The format is functional, cell-based. In a few lines:
(§1)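 293T cells transfected for 6 h (Fugene6) with a GAL4 DNA-binding domain–PPAR ligand-binding domain fusion plasmid and pG5-Luc reporter (5 GAL4-binding sites, TATA box, firefly luciferase). Compounds were then added at 1× final concentration in 1% DMSO for 18-20 h at 37 °C. Cells were lysed with Britelite for luciferase read-out.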

In series [2] the target is T2, Peroxisome proliferator-activated receptor delta (Homo sapiens, UniProt Q03181).
T2 sequence (Q03181 whole entry): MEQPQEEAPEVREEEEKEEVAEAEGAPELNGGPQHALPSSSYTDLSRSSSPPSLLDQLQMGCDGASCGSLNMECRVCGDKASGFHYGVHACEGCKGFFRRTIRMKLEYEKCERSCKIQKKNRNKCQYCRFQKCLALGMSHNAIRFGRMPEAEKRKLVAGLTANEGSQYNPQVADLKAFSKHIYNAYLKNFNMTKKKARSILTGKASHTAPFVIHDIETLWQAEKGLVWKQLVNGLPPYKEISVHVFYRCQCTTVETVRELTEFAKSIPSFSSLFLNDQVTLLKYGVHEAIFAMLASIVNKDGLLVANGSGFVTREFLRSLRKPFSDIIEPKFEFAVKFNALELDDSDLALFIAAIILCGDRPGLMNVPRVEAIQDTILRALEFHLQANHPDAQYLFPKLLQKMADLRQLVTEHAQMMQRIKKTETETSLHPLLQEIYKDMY
The series is described as follows: Effect on human PPARdelta transactivation in 293T cells. The format is functional, cell-based.

Series [3] deals with T3, Peroxisome proliferator-activated receptor gamma (Homo sapiens, UniProt P37231).
T3 sequence (P37231 whole entry): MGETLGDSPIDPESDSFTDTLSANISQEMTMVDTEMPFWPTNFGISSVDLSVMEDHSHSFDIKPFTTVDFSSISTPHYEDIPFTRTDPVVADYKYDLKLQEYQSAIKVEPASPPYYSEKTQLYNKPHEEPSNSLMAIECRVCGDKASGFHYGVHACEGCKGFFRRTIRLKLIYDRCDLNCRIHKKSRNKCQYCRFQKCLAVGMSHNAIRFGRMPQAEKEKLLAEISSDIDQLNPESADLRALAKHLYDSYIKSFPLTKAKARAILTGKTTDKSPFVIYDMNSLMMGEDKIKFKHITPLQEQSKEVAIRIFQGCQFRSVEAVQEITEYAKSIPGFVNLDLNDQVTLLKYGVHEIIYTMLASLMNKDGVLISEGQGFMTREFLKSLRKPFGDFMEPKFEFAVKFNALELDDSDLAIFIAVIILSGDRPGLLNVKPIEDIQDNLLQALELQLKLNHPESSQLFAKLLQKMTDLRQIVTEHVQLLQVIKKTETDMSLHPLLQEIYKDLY
Kind of series: Effect on human PPARgamma transactivation in 293T cells. In kind it is functional, cell-based.

A short description of series [4]: Cmax in mouse at 10 mg/kg, po. The format is ADME, organism-based. Set-up: dose 10 mg/kg, route oral. To be noted: in vivo. An outline of the steps: (§2)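 Mice received a single oral dose of 10 mpk, given as a suspension in 0.5% CMC. Bioavailability, Cmax and half-life were obtained from this pharmacokinetic study.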
Series [5] deals with Liver microsomes. Kind of series: Stability in human liver microsome. The format is ADME. Background: Liver microsomes are vesicles of endoplasmic reticulum, rich in cytochrome P450 enzymes.
For series [6], the system named is Liver microsomes. Kind of series: Stability in rat liver microsome. The format is ADME.
Series [7] can be described thus: Half life in mouse at 10 mg/kg, po. In kind it is ADME, organism-based. Details: dose 10 mg/kg, route oral. To be noted: in vivo. An outline of the steps: as §2
Series [8] in a line: Bioavailability in mouse at 10 mg/kg, po. In kind it is ADME, organism-based. To be noted: in vivo. In a few lines:
as §2

For another series, the species on record is Mus musculus. Kind of series: Stability in mouse liver microsome. The format is ADME.
Series [9] concerns the target T4, Peroxisome proliferator-activated receptor gamma (Homo sapiens) (UniProt P37231).
T4 sequence (whole entry): T3 sequence (P37231 whole entry)
Kind of series: Effect on human PPARgamma transactivation in 293T cells relative to rosiglitazone. In kind it is functional, cell-based. In a few lines:
as §1

In the case of `O=C(O)Cc1ccc(OCc2cc(-c3ccc(C(F)(F)F)cc3)cc(-c3ccc(C(F)(F)F)cc3)c2)c(Cl)c1`, the EC50 in series [1] is greater than 10000 nM; in series [2] it was 540 nM; in series [3], greater than 10000 nM.
Consider `Cc1cc(OCc2cc(-c3ccc(OC(F)(F)F)cc3)cc(-c3ccc(OC(F)(F)F)cc3)c2)ccc1OCC(=O)O`, for which the EC50 in [1] is greater than 10000 nM; in [2], 30 nM; in series [3] it was greater than 10000 nM.
Regarding `Cc1cc(OCc2cc(-c3ccc(C(F)(F)F)cc3)nc(-c3ccc(C(F)(F)F)cc3)n2)ccc1OCC(=O)O`, the EC50 is greater than 10000 nM in [1], 30 nM in [2] and greater than 10000 nM in series [3].
`Cc1cc(OCc2cc(-c3ccc(Cl)cc3)cc(-c3ccc(Cl)cc3)c2)ccc1OCC(=O)O`: the EC50 in series [1] was greater than 10000 nM; in series [2], 110 nM; in series [3], greater than 10000 nM.
As to `Cc1cc(OCC(=O)O)ccc1OCc1cc(-c2ccc(C(F)(F)F)cc2)cc(-c2ccc(C(F)(F)F)cc2)c1`, the values for the EC50 in series [1], in [2] and in [3] were 3330 nM, 70 nM and greater than 10000 nM, respectively.
The like results for `O=C(O)Cc1ccc(SCc2cc(-c3ccc(C(F)(F)F)cc3)cc(-c3ccc(C(F)(F)F)cc3)c2)c(Cl)c1` were, in that order, greater than 10000 nM, 160 nM and greater than 10000 nM.
For `COc1ccc(-c2cc(-c3ccc(OC)cc3)nc(COc3ccc(OCC(=O)O)c(C)c3)n2)cc1`, the EC50 in series [1] was greater than 10000 nM; in [2], 110 nM; in series [3] it was greater than 10000 nM.
As to `Cc1cc(OCc2ccc(-c3ccc(C(F)(F)F)cc3)c(-c3ccc(C(F)(F)F)cc3)n2)ccc1OCC(=O)O`, the EC50 in [1], in series [2] and in series [3] was greater than 10000 nM throughout.
For the molecule `Cc1cc(OCc2ccc(-c3ccc(OC(F)(F)F)cc3)c(-c3ccc(OC(F)(F)F)cc3)c2)ccc1OCC(=O)O`, the EC50 in series [1], in series [2] and in [3] was greater than 10000 nM in each case.
On to `Cc1cc(OCc2cc(-c3ccc(C(F)(F)F)cc3)cc(-c3ccc(C(F)(F)F)cc3)c2)ccc1OCC(=O)O`, for which the EC50 is greater than 10000 nM in series [1], 10 nM in series [2] and greater than 10000 nM in [3]. Moreover, the Cmax in series [4] was greater than 4 µM. Moreover, the Stability entry in the series with Liver microsomes [5], in the series on Liver microsomes [6] and in the series filed under Mus musculus was “Stable” each time. The half-life in series [7] is 3 h. Besides, the bioavailability in [8] is greater than 50%.
For `Cc1cc(OCc2cc(-c3ccc(OC(F)(F)F)cc3)cc(-c3ccc(C(F)(F)F)cc3)c2)ccc1OCC(=O)O`, the figures for the concentration giving a half-maximal response (EC50) in series [1], in series [2] and in series [3] were greater than 10000 nM, 60 nM and greater than 10000 nM, respectively.
With `Cc1cc(OCc2cc(-c3ccc(OC(F)(F)F)cc3)nc(-c3ccc(OC(F)(F)F)cc3)n2)ccc1OCC(=O)O`, the EC50 was greater than 10000 nM in [1], 40 nM in series [2] and greater than 10000 nM in series [3]. This molecule registered a Cmax in series [4] greater than 4 µM. Further, the Stability entry in the series on Liver microsomes [5], with Liver microsomes [6] and in the series listed under Mus musculus was “Stable” throughout. For the same molecule, the half-life in series [7] is 3 h. This molecule also showed a bioavailability in series [8] greater than 50%.
With `COc1ccc(-c2ccc(COc3ccc(OCC(=O)O)c(C)c3)cc2-c2ccc(OC)cc2)cc1`, the EC50 in series [1], in series [2] and in series [3] was greater than 10000 nM in each case.
As to `Cc1cc(OCc2nc(-c3ccc(OC(F)(F)F)cc3)cc(-c3ccc(OC(F)(F)F)cc3)n2)ccc1OCC(=O)O`, the results for the EC50 in series [1], in series [2] and in series [3] were greater than 10000 nM, 90 nM and greater than 10000 nM, respectively.
In the case of `O=C(O)COc1ccc(OCc2cc(-c3ccccc3)cc(-c3ccccc3)c2)cc1`, the EC50 in series [1] is greater than 10000 nM; in series [2] it was 970 nM; in [3], 1200 nM.
The like results for `COc1ccc(-c2cc(COc3ccc(OCC(=O)O)c(C)c3)nc(-c3ccc(OC)cc3)n2)cc1` were, in that order, greater than 10000 nM, 210 nM and greater than 10000 nM.
For `Cc1cc(OCc2cc(-c3ccc(C(F)(F)F)cc3)cc(-c3cccc(C(F)(F)F)c3)c2)ccc1OCC(=O)O`, in that order: greater than 10000 nM, 560 nM and greater than 10000 nM.
The like results for `CC(C)(Oc1ccc(OCc2cc(-c3ccc(C(F)(F)F)cc3)cc(-c3ccc(C(F)(F)F)cc3)c2)cc1)C(=O)O` were, in that order, 730 nM, 50 nM and 370 nM.
`Cc1cc(OCc2nc(-c3ccc(C(F)(F)F)cc3)cc(-c3ccc(C(F)(F)F)cc3)n2)ccc1OCC(=O)O`: the EC50 in [1] is greater than 10000 nM; in series [2], 40 nM; in series [3], greater than 10000 nM.
With `Cc1cc(OCc2cc(-c3ccccc3)cc(-c3ccccc3)c2)ccc1OCC(=O)O`, the Efficacy in series [9] turned out to be 30%. For the same molecule, the EC50 in series [1] is greater than 10000 nM; in series [2], 560 nM; in series [3] it was 740 nM.
As for `COc1ccc(-c2cc(COc3ccc(OCC(=O)O)c(C)c3)cc(-c3ccc(C(F)(F)F)cc3)c2)cc1`, the EC50 in series [1] was greater than 10000 nM; in series [2] it was 70 nM; in series [3] it was greater than 10000 nM.
`O=C(O)COc1ccc(OCc2cc(-c3ccc(C(F)(F)F)cc3)cc(-c3ccc(C(F)(F)F)cc3)c2)cc1`: the values for the EC50 in series [1], in series [2] and in series [3] were 1640 nM, 110 nM and greater than 10000 nM, respectively.
The like results for `Cc1cc(OCc2cc(-c3ccc(N(C)C)cc3)cc(-c3ccc(N(C)C)cc3)c2)ccc1OCC(=O)O` were, in that order, greater than 10000 nM, 490 nM and greater than 10000 nM.
For `Cc1cc(SCc2cc(-c3ccc(C(F)(F)F)cc3)cc(-c3ccc(C(F)(F)F)cc3)c2)ccc1OCC(=O)O`, in that order: greater than 10000 nM, 30 nM and greater than 10000 nM.
The like results for `COc1ccc(-c2cc(COc3ccc(OCC(=O)O)c(C)c3)cc(-c3ccc(OC)cc3)c2)cc1` were, in that order, greater than 10000 nM, 350 nM and greater than 10000 nM.
For the molecule `Cc1ccc(-c2cc(COc3ccc(OCC(=O)O)c(C)c3)cc(-c3ccc(C(F)(F)F)cc3)c2)cc1`, the EC50 in series [1] was greater than 10000 nM; in series [2], 70 nM; in [3], greater than 10000 nM.
As for `Cc1cc(OCc2cc(-c3ccc(-c4ccccc4)cc3)cc(-c3ccc(C(F)(F)F)cc3)c2)ccc1OCC(=O)O`, the values for the EC50 in series [1], in [2] and in series [3] were greater than 10000 nM, 60 nM and greater than 10000 nM, respectively.

What is called EC50 is the concentration that produces a half-maximal response. A low value points to greater potency. As usually defined, the Cmax is the peak of the concentration-time curve. Broadly, the half-life is the time in which the quantity being followed falls by half. A low value points to rapid decline. What is called bioavailability is dose-corrected exposure relative to a reference, in per cent. Low values mean poor availability, high ones good availability.

(Values after ChEMBL document CHEMBL1147714, “1,3,5-Trisubstituted aryls as highly selective PPARdelta agonists” (Bioorg Med Chem Lett, 2006).)
